According to ChEMBL document CHEMBL1148584, “Effect of polyamine homologation on the transport and biological properties of heterocyclic amidines” (J Med Chem, 2006):

Experiments:
L1210 [1] = experiment: Intracellular level of spermine in L1210 cells in the presence of DFMO at 50 uM; format: functional, cell-based; conditions: Mus musculus
Procedure, shortened: (§1)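 L1210 cells in RPMI 1640/10% FCS with 2 mM aminoguanidine, seeded at 4 × 10⁴ cells/mL. Conjugate, with or without 5 mM DFMO, added at seeding; cells cultured 48 h, washed in cold NaCl, and extracted with 0.2 N HClO₄. Conjugate and free putrescine, spermidine and spermine quantified by ion-pair HPLC (UV 254 nm, fluorescence ex 345/em 455 nm); normalised to protein. Student's t-test, p<0.05.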

L1210 [2] = experiment: Intracellular level of spermidine in L1210 cells in the absence of DFMO at 50 uM; format: functional, cell-based; conditions: Mus musculus; procedure, shortened: as §1
Phosphodiesterase 1 = Phosphodiesterase 1 (Bos taurus, UniProt Q01061+P14100); experiment: Inhibition of bovine calmodulin-activated cAMP dependent phosphodiesterase; format: protein assay
Procedure, shortened: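 Crude bovine heart PDE preparation containing calmodulin and Ca²⁺ (0.2 milliunit). Incubated 20 min at 37 °C with 0.1 mM [8-³H]cAMP and graded drug concentrations in 30 mM Tris-HCl, 3 mM MgSO₄, 0.6 mM AMP. Stopped with ZnSO₄; Ba(OH)₂ precipitated AMP with BaSO₄; supernatant radioactivity counted. IC50 is the concentration giving 50% inhibition.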

L1210 [3] = experiment: Intracellular level of putrescine in L1210 cells in the presence of DFMO at 50 uM; format: functional, cell-based; conditions: Mus musculus; procedure, shortened: as §1
L1210 [4] = experiment: Intracellular level of conjugate in L1210 cells in the absence of DFMO at 50 uM; format: functional, cell-based; conditions: Mus musculus; procedure, shortened: as §1
CHO [5] = experiment: Cellular uptake in CHO cells at 50 uM; format: ADME, cell-based, Cricetulus griseus; conditions: chinese hamster
Procedure, shortened: (§2)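 CHO (RPMI 1640, 10% FCS, 2 mM aminoguanidine) and CHO-MG (plus L-proline) cells seeded at 2 × 10⁵ cells/mL. Conjugate added 24 h after seeding and cells harvested 24 h later, then washed in cold 0.14 M NaCl and sonicated in 0.2 N HClO₄. Supernatant analysed by ion-pair reversed-phase HPLC (n-octanesulfonate), expressed as nmol/mg protein; mean ± SD of three determinations.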

CHO-MG [6] = experiment: Cellular uptake in CHO-MG cells at 50 uM; format: ADME, cell-based, Cricetulus griseus; conditions: chinese hamster; procedure, shortened: as §2
L1210 [7] = experiment: Intracellular level of conjugate in L1210 cells in the presence of DFMO at 50 uM; format: functional, cell-based; conditions: Mus musculus; procedure, shortened: as §1
L1210 [8] = experiment: Intracellular level of putrescine in L1210 cells in the absence of DFMO at 50 uM; format: functional, cell-based; conditions: Mus musculus; procedure, shortened: as §1
L1210 [9] = experiment: Intracellular level of spermidine in L1210 cells in the presence of DFMO at 50 uM; format: functional, cell-based; conditions: Mus musculus; procedure, shortened: as §1
L1210 [10] = experiment: Intracellular level of spermine in L1210 cells in the absence of DFMO at 50 uM; format: functional, cell-based; conditions: Mus musculus; procedure, shortened: as §1
[11] = Selectivity for uptake CHO cell line over CHO-MG cell line at 50 uM; format: functional, Cricetulus griseus
Procedure, shortened: (§3)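 Ratio of intracellular conjugate level in CHO over CHO-MG cells. Both lines were exposed to conjugate 24 h after seeding at 2 × 10⁵ cells/mL, for 24 h with 2 mM aminoguanidine in the medium. Levels were measured by ion-pair HPLC of perchloric extracts and normalised to protein (nmol/mg).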

L1210 [12] = experiment: Intracellular level of spermidine in L1210 cells in the presence of DFMO at 25 uM; format: functional, cell-based; conditions: Mus musculus; procedure, shortened: as §1
L1210 [13] = experiment: Intracellular level of spermine in L1210 cells in the presence of DFMO at 25 uM; format: functional, cell-based; conditions: Mus musculus; procedure, shortened: as §1
L1210 [14] = experiment: Intracellular level of spermine in L1210 cells in the absence of DFMO at 25 uM; format: functional, cell-based; conditions: Mus musculus; procedure, shortened: as §1
L1210 [15] = experiment: Intracellular level of putrescine in L1210 cells in the absence of DFMO at 25 uM; format: functional, cell-based; conditions: Mus musculus; procedure, shortened: as §1
L1210 [16] = experiment: Intracellular level of conjugate in L1210 cells in the absence of DFMO at 25 uM; format: functional, cell-based; conditions: Mus musculus; procedure, shortened: as §1
L1210 [17] = experiment: Intracellular level of conjugate in L1210 cells in the presence of DFMO at 25 uM; format: functional, cell-based; conditions: Mus musculus; procedure, shortened: as §1
L1210 [18] = experiment: Intracellular level of spermidine in L1210 cells in the absence of DFMO at 25 uM; format: functional, cell-based; conditions: Mus musculus; procedure, shortened: as §1
CHO-MG [19] = experiment: Inhibition of cell growth in CHO-MG cells in the presence of DFMO; format: functional, cell-based; conditions: Cricetulus griseus
Procedure, shortened: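 L1210 cells seeded at 5 × 10⁴ cells/mL with conjugate added at seeding; CHO/CHO-MG plated at 2 × 10³ cells/mL with conjugate added after overnight (24 h). 5 mM DFMO added together with conjugate; medium contains 2 mM aminoguanidine. After 48 h, growth read by MTT formazan absorbance at 540 nm. IC50 is 50% growth inhibition; mean of three determinations.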

L1210 [20] = experiment: Intracellular level of putrescine in L1210 cells in the presence of DFMO at 25 uM; format: functional, cell-based; conditions: Mus musculus; procedure, shortened: as §1
CHO-MG [21] = experiment: Cellular uptake in CHO-MG cells at 10 uM; format: ADME, cell-based, Cricetulus griseus; conditions: chinese hamster; procedure, shortened: as §2
L1210 [22] = experiment: Intracellular level of spermine in L1210 cells in the presence of DFMO at 10 uM; format: functional, cell-based; conditions: Mus musculus; procedure, shortened: as §1
[23] = Selectivity for uptake in CHO cell line over CHO-MG cell line at 5 uM; format: functional, Cricetulus griseus; procedure, shortened: as §3
L1210 [24] = experiment: Intracellular level of conjugate in L1210 cells in the presence of DFMO at 10 uM; format: functional, cell-based; conditions: Mus musculus; procedure, shortened: as §1
L1210 [25] = experiment: Intracellular level of spermidine in L1210 cells in the absence of DFMO at 10 uM; format: functional, cell-based; conditions: Mus musculus; procedure, shortened: as §1
L1210 [26] = experiment: Intracellular level of putrescine in L1210 cells in the absence of DFMO at 10 uM; format: functional, cell-based; conditions: Mus musculus; procedure, shortened: as §1
L1210 [27] = experiment: Intracellular level of spermidine in L1210 cells in the presence of DFMO at 10 uM; format: functional, cell-based; conditions: Mus musculus; procedure, shortened: as §1
L1210 [28] = experiment: Intracellular level of conjugate in L1210 cells in the absence of DFMO at 10 uM; format: functional, cell-based; conditions: Mus musculus; procedure, shortened: as §1
CHO-MG [29] = experiment: Cellular uptake in CHO-MG cells at 5 uM; format: ADME, cell-based, Cricetulus griseus; conditions: chinese hamster; procedure, shortened: as §2
CHO [30] = experiment: Cellular uptake in CHO cells at 10 uM; format: ADME, cell-based, Cricetulus griseus; conditions: chinese hamster; procedure, shortened: as §2
L1210 [31] = experiment: Intracellular level of spermine in L1210 cells in the absence of DFMO at 10 uM; format: functional, cell-based; conditions: Mus musculus; procedure, shortened: as §1
CHO [32] = experiment: Cellular uptake in CHO cells at 5 uM; format: ADME, cell-based, Cricetulus griseus; conditions: chinese hamster; procedure, shortened: as §2
CHO-MG [33] = experiment: Selectivity for uptake in CHO cell line over CHO-MG cell line at 10 uM; format: functional, cell-based; conditions: Cricetulus griseus; procedure, shortened: as §3

SMILES	IC50 (Phosphodiesterase 1)	Drug uptake (CHO [5])	Drug uptake (CHO-MG [6])	Drug uptake (CHO-MG [21])	Drug uptake (L1210 [1])	Drug uptake (L1210 [2])	Drug uptake (L1210 [3])	Drug uptake (L1210 [4])	Drug uptake (L1210 [7])	Drug uptake (L1210 [8])	Drug uptake (L1210 [9])	Drug uptake (L1210 [10])	Selectivity ratio [11]	Drug uptake (L1210 [22])	Selectivity ratio [23]	Drug uptake (L1210 [24])	Drug uptake (L1210 [25])	Drug uptake (L1210 [26])	Drug uptake (L1210 [27])	Drug uptake (L1210 [28])	also measured
NCCCCNC1=Nc2ccccc2CC1	> 500 µM	–	–	0.37 nmol/mg	–	–	–	–	–	–	–	–	–	16.5 nmol/mg	4.6	0.34 nmol/mg	21 nmol/mg	1.8 nmol/mg	0.94 nmol/mg	0.26 nmol/mg	Drug uptake (CHO-MG [29]): 0.26 nmol/mg; Drug uptake (CHO [30]): 2.1 nmol/mg; Drug uptake (L1210 [31]): 12.5 nmol/mg; Drug uptake (CHO [32]): 1.2 nmol/mg; Ratio (CHO-MG [33]): 5.7
NCCCNCCCCNCCCNC1=Nc2ccccc2CC1	> 500 µM	–	–	0.022 nmol/mg	–	–	–	–	–	–	–	–	–	13.9 nmol/mg	1	2.4 nmol/mg	8.1 nmol/mg	0.33 nmol/mg	4.2 nmol/mg	1.5 nmol/mg	Drug uptake (CHO-MG [29]): 0.029 nmol/mg; Drug uptake (CHO [30]): 0.029 nmol/mg; Drug uptake (L1210 [31]): 13.9 nmol/mg; Drug uptake (CHO [32]): 0.029 nmol/mg; Ratio (CHO-MG [33]): 1.3

The next lines start with results.

IC50 (Phosphodiesterase 1)	Drug uptake (CHO [5])	Drug uptake (CHO-MG [6])	Drug uptake (CHO-MG [21])	SMILES	Drug uptake (L1210 [1])	Drug uptake (L1210 [2])	Drug uptake (L1210 [3])	Drug uptake (L1210 [4])	Drug uptake (L1210 [7])	Drug uptake (L1210 [8])	Drug uptake (L1210 [9])	Drug uptake (L1210 [10])	Selectivity ratio [11]	Drug uptake (L1210 [22])	Selectivity ratio [23]	Drug uptake (L1210 [24])	Drug uptake (L1210 [25])	Drug uptake (L1210 [26])	Drug uptake (L1210 [27])	Drug uptake (L1210 [28])	also measured
64 µM	1.2 nmol/mg	1.7 nmol/mg	–	CNc1ccc(C2c3ccccc3N=C(NCCCNCCCCN)C2(C)C)cc1 (stereo not given)	8 nmol/mg	15 nmol/mg	0.08 nmol/mg	0.77 nmol/mg	0.62 nmol/mg	1.1 nmol/mg	2.4 nmol/mg	9.2 nmol/mg	0.7	–	–	–	–	–	–	–	–
373 µM	5.3 nmol/mg	5.9 nmol/mg	–	CNc1ccc(C2c3ccccc3N=C(NCCCCN)C2(C)C)cc1 (stereo not given)	6.6 nmol/mg	20 nmol/mg	1 nmol/mg	0.6 nmol/mg	0.33 nmol/mg	1.9 nmol/mg	1.8 nmol/mg	8.6 nmol/mg	0.9	–	–	–	–	–	–	–	–
22 µM	1.3 nmol/mg	1.2 nmol/mg	–	CNc1cccc2c1[C@H](C)C[C@]1(C)C(NCCCNCCCCN)=Nc3ccccc3[C@H]21	–	–	–	–	–	–	–	–	1	–	–	–	–	–	–	–	Drug uptake (L1210 [12]): 1.5 nmol/mg; Drug uptake (L1210 [13]): 8.9 nmol/mg; Drug uptake (L1210 [14]): 11 nmol/mg; Drug uptake (L1210 [15]): 1 nmol/mg; Drug uptake (L1210 [16]): 1.2 nmol/mg; Drug uptake (L1210 [17]): 1.3 nmol/mg; Drug uptake (L1210 [18]): 24 nmol/mg; IC50 (CHO-MG [19]): > 100 µM; Drug uptake (L1210 [20]): 0.02 nmol/mg
